Active and inactive are the calls of the source. The calls are words filed in the database; no cut-off is given here.
The compounds below were run against T1, Amine oxidase [flavin-containing] B (Homo sapiens, UniProt P27338) (assay: Inhibition of human recombinant MAOB expressed in baculovirus-infected BTI insect cells by Lineweaver-Burk plot analysis). Conditions: not given.
T1 sequence (P27338 whole entry): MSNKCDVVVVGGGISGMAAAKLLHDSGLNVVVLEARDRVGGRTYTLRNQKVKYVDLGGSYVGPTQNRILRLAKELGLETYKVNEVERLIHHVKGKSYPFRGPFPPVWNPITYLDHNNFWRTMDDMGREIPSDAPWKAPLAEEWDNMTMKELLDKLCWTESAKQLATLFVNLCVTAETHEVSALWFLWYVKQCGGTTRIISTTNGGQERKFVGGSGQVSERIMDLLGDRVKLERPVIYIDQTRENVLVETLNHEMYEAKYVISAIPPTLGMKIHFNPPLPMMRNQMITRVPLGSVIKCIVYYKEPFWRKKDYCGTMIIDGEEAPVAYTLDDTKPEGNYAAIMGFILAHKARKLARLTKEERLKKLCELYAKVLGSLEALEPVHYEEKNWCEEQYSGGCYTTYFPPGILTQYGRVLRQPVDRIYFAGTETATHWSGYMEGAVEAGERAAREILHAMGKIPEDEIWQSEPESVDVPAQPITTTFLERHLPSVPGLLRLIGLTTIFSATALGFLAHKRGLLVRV

| Ki [µM] | Compound |
| --- | --- |
| 0.11 | Cc1cc2c(nn1)-c1cc(OCc3cccc(Cl)c3)ccc1C2=O |

The compounds below were run against T2, Amine oxidase [flavin-containing] A (Homo sapiens, UniProt P21397) (assay: (§1) Inhibition of human recombinant MAOA expressed in baculovirus-infected BTI insect cells at 10 uM after 1 hr by MAO-GLO two-step bioluminescence assay). Conditions: 1 h, 10 µM.
T2 sequence (P21397 whole entry): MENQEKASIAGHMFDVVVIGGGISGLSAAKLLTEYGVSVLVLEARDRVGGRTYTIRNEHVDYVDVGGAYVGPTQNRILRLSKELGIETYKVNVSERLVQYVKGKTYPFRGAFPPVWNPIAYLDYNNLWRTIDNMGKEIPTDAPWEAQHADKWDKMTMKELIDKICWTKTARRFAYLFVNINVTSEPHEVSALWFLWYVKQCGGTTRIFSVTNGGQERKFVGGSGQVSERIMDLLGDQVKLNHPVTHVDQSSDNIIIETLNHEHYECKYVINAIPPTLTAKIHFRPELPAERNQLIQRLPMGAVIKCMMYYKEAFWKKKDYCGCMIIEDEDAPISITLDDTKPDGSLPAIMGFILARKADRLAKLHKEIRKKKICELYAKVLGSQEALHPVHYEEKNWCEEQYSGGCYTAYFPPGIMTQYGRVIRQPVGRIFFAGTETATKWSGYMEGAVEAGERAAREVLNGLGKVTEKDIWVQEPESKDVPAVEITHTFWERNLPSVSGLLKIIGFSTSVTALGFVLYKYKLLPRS
Procedure, shortened: (§2)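 Recombinant human MAO-A or MAO-B from baculovirus-infected BTI insect cells; test compound at […], in triplicate in vitro; activity measured by luminescent method (Valley et al.); percent inhibition given as mean ± SD, n = 3.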

| inhibition (INH) | Compound |
| --- | --- |
| Not Active | Cc1cc2c(nn1)-c1cc(OCCCC(F)(F)F)ccc1C2=O |
| Not Active | O=C1c2ccc(OCCCC(F)(F)F)cc2-c2nnc(-c3cccc(C(F)(F)F)c3)cc21 |
| Not Active | COc1ccc2c(c1)-c1nnc(-c3cccc(C(F)(F)F)c3)cc1C2=O |

These compounds were tested against T3, MAO-A (amine oxidase [flavin-containing] A) (Homo sapiens, UniProt P21397) (assay: as §1). Conditions: not given.
T3 sequence (P21397 whole entry): T2 sequence (P21397 whole entry)
Procedure, shortened: as §2

| inhibition at 1 h, 10 µM [%] | Compound |
| --- | --- |
| 10 | O=C1c2ccc(OCc3ccccc3)cc2-c2nnc(-c3cccc(C(F)(F)F)c3)cc21 |
| 15 | Cc1cc2c(nn1)-c1cc(OCc3cccc(Cl)c3)ccc1C2=O |
| 17 | Cc1cccc(COc2ccc3c(c2)-c2nnc(C)cc2C3=O)c1 |

The compounds below were run against T4, MAO-B (amine oxidase [flavin-containing] B) (Homo sapiens, UniProt P27338) (assay: Inhibition of human recombinant MAOB expressed in baculovirus-infected BTI insect cells at 10 uM after 1 hr by MAO-GLO two-step bioluminescence assay). Conditions: not given.
T4 sequence (P27338 whole entry): T1 sequence (P27338 whole entry)
Procedure, shortened: as §2

| Compound | inhibition at 1 h, 10 µM [%] |
| --- | --- |
| O=C1c2ccc(OCc3ccccc3)cc2-c2nnc(-c3cccc(C(F)(F)F)c3)cc21 | 7 |
| Cc1cccc(COc2ccc3c(c2)-c2nnc(C)cc2C3=O)c1 | 90 |
| O=C1c2ccc(OCCCC(F)(F)F)cc2-c2nnc(-c3cccc(C(F)(F)F)c3)cc21 | 57 |
| COc1ccc2c(c1)-c1nnc(-c3cccc(C(F)(F)F)c3)cc1C2=O | 36 |

Continued, values first:

| inhibition at 1 h, 10 µM [%] | Compound |
| --- | --- |
| 92 | Cc1cc2c(nn1)-c1cc(OCCCC(F)(F)F)ccc1C2=O |
| 93 | Cc1cc2c(nn1)-c1cc(OCc3cccc(Cl)c3)ccc1C2=O |

Each compound was assayed against T5, Tryptophan 2,3-dioxygenase (Ralstonia metallidurans (strain CH34 / ATCC 43123 / DSM 2839)) (UniProt Q1LK00) (assay: Inhibition of Ralstonia metallidurans TDO using L-tryptophan as substrate at 25 uM by fluorimetric method). Conditions: Cupriavidus metallidurans.
T5 sequence (whole entry): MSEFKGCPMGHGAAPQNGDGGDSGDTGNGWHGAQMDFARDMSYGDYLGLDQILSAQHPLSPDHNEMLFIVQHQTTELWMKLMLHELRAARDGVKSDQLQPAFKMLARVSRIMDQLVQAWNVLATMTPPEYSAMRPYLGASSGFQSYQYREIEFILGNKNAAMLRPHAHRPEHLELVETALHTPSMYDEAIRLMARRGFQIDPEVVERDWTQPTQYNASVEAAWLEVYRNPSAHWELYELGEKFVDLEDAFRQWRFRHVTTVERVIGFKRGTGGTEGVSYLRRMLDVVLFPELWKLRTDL
Procedure, shortened: (§3)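 Human IDO activity read colourimetrically, rmTDO activity read fluorometrically; compounds tested in vitro at […]; percent inhibition as mean ± SD, n = 3.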

| Compound | inhibition |
| --- | --- |
| O=C1c2ccc(OCc3ccccc3)cc2-c2nnc(-c3cccc(C(F)(F)F)c3)cc21 | inactive |
| Cc1cccc(COc2ccc3c(c2)-c2nnc(C)cc2C3=O)c1 | 66% |
| O=C1c2ccc(OCCCC(F)(F)F)cc2-c2nnc(-c3cccc(C(F)(F)F)c3)cc21 | 20% |
| COc1ccc2c(c1)-c1nnc(-c3cccc(C(F)(F)F)c3)cc1C2=O | 18% |

The remaining lines, values ahead:

| inhibition | Compound |
| --- | --- |
| 31% | Cc1cc2c(nn1)-c1cc(OCCCC(F)(F)F)ccc1C2=O |
| 19% | Cc1cc2c(nn1)-c1cc(OCc3cccc(Cl)c3)ccc1C2=O |

These compounds were tested against T1, Amine oxidase [flavin-containing] B (assay: Inhibition of human recombinant MAOB expressed in baculovirus-infected BTI insect cells after 1 hr by Cheng-Prusoff equation analysis). Conditions: not given.

| Ki [µM] | Compound |
| --- | --- |
| 0.16 | Cc1cc2c(nn1)-c1cc(OCc3cccc(Cl)c3)ccc1C2=O |
| 0.48 | Cc1cccc(COc2ccc3c(c2)-c2nnc(C)cc2C3=O)c1 |

Each compound was assayed against Indoleamine 2,3-dioxygenase 1 (Homo sapiens) (UniProt P14902) (assay: Inhibition of human IDO using L-tryptophan as substrate at 25 uM by colorimetric method). Conditions: not given.
Procedure, shortened: as §3

Indoleamine 2,3-dioxygenase 1 (Homo sapiens), sequence (P14902 whole entry, looked up): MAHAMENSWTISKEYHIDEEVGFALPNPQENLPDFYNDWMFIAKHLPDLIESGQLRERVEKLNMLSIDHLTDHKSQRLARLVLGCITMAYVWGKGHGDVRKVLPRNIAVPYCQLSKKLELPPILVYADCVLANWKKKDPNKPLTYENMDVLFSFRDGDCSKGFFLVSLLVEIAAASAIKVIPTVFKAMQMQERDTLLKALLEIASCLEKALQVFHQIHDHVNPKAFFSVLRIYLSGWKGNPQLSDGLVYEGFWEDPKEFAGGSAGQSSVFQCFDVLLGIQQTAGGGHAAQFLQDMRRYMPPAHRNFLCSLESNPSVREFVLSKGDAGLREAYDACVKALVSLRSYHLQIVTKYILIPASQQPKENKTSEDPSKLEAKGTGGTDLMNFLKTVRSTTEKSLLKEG

| Compound | inhibition |
| --- | --- |
| O=C1c2ccc(OCc3ccccc3)cc2-c2nnc(-c3cccc(C(F)(F)F)c3)cc21 | 17% |
| Cc1cccc(COc2ccc3c(c2)-c2nnc(C)cc2C3=O)c1 | 14% |
| O=C1c2ccc(OCCCC(F)(F)F)cc2-c2nnc(-c3cccc(C(F)(F)F)c3)cc21 | inactive |
| COc1ccc2c(c1)-c1nnc(-c3cccc(C(F)(F)F)c3)cc1C2=O | inactive |

More lines, now with the values ahead:

| inhibition | Compound |
| --- | --- |
| 19% | Cc1cc2c(nn1)-c1cc(OCCCC(F)(F)F)ccc1C2=O |
| 25% | Cc1cc2c(nn1)-c1cc(OCc3cccc(Cl)c3)ccc1C2=O |

Reference: ChEMBL document CHEMBL1914298, “Synthesis and inhibition study of monoamine oxidase, indoleamine 2,3-dioxygenase and tryptophan 2,3-dioxygenase by 3,8-substituted 5H-indeno[1,2-c]pyridazin-5-one derivatives” (Eur J Med Chem, 2011)
